Shown are actives, neighbours in structure and some others; about 9.6% of the full set was active somewhere.
TNAP inh no acc – human TNAP enzyme inhibitors, primary screen, biochemical, luminescent, no phosphate acceptor, uHTS | purified TNAP, CDP-star luminescence, 30 min | inhibition, % at 20 µM | actives 0.26% (n = 200,000) | AID 1012, 2008;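 active = tissue-nonspecific alkaline phosphatase inhibition above about 50% at 20 µM in the single-dose screen, limit read from the data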;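 note: 0% = DMSO negative control and 100% = EDTA positive control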
Target sequence (P05186 whole entry, looked up): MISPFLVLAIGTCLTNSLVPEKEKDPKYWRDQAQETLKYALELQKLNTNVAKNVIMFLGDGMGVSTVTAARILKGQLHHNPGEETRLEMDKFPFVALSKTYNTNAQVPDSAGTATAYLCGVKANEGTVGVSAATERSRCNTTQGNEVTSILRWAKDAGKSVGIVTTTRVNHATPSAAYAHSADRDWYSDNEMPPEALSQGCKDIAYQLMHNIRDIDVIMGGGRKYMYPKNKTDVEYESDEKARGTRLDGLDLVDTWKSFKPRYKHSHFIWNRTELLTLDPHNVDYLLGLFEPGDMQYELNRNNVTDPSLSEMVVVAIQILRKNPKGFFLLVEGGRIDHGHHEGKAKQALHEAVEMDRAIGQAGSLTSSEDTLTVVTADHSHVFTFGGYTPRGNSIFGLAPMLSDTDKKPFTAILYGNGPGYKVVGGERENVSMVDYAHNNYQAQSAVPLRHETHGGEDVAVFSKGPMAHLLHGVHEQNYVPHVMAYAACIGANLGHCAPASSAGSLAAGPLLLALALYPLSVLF
HCT116 PTEN-null – growth suppression of PTEN-null HCT116, primary screen, cell-based, CellTiter-Glo; AID 827, 2007; viability, % at 10 µM; actives 1.2% (n = 140,000); HCT116 PTEN-null viability, 60 h; stronger effect = lower value;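 active = viability at or below a set limit, 4 SD under the median of all tested compounds, cut at about 3.7% in these data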;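 note: PTEN knockout HCT116 line with beta catenin targeted HCT116 as companion control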
HCT116 bCat-KO – primary screen for growth suppressors in beta-catenin knockout HCT116 cells (colon tumor, human); HCT116 beta-catenin knockout viability, CellTiter-Glo, 60 h; stronger effect = lower value; actives 1.5% (n = 140,000); viability, % at 10 µM;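 active = viability at or under a set limit, the compound median less 4 SD, cut at about 6% in these data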;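 note: 0% = Hyamine 1622 control at 20 µM and 100% = untreated cell control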
Lmaj promast – Leishmania major promastigote growth inhibition, primary screen; AID 1063, 2008; actives 9% (n = 200,000); inhibition, % at 10 µM; Leishmania major promastigotes, resazurin fluorescence viability; in the data active = inhibition above about 50%;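 note: promastigotes grown with compound for 44 hours at 28 °C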
TNAP inh hiacc – human TNAP enzyme inhibitors, primary screen, biochemical, luminescent, high phosphate acceptor level, uHTS; inhibition, % at 20 µM; actives 0.03% (n = 200,000); purified TNAP, CDP-star luminescence, 1 M DEA;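 active = over 50% inhibition of tissue-nonspecific alkaline phosphatase at 20 µM in the single-dose screen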;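 note: plate controls were DMSO wells for no effect and EDTA-quenched wells as full inhibition for full effect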
TNAP act hiacc – TNAP activators at high phosphate acceptor level, primary screen, biochemical, luminescence, uHTS. Alkaline phosphatase, tissue-nonspecific isozyme (Homo sapiens), P05186. purified TNAP, CDP-star luminescence, 1 M DEA, 30 min; stronger effect = higher value; 0 = EDTA background, 1 = DMSO-only activity. AID 1136, 2008. 200,000 tested, under 10 active. activation factor at 20 µM;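 active = activation factor at least 2 at 20 µM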
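Measured by: Luminescent substrate turnover signal | Test system: Human TNAP | Input: TNAP 1/800 final | Dosing: 20 µM single point | Schedule: 30 min, room temperature | Controls: EDTA wells as negative control, DMSO wells as positive control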
* = called active by the depositor; · = no result shown.

SMILES	TNAP inh no acc	HCT116 PTEN-null	HCT116 bCat-KO	Lmaj promast	TNAP inh hiacc	TNAP act hiacc
Clc1ccccc1-c1nc2nc3ccccc3nc2n1-c1ccc2c(c1)OCO2	2	78	74	17	-2	1
O=C(Nc1ccc(N2CCN(C(=O)c3ccccc3)CC2)cc1)c1ccc([N+](=O)[O-])o1	2	·	·	101*	2	1
N#C/C(=C/c1ccc(-c2ccc(S(N)(=O)=O)cc2)o1)c1nc2ccccc2s1	29	1.8*	1.5*	-4	18	0.8
COc1ccc(CC(=O)Nc2cccc(-c3nnc(-c4ccco4)o3)c2)cc1	-4	73	81	61*	1	1
Cn1ncnc1SCc1cn2cccnc2n1	-13	·	·	0	-6	1.1
COc1ccc(/C=N/NC(=O)c2c(-c3ccccc3)noc2C)cc1	2	96	105	5	-4	1
Cc1cc(C)c2[nH]c(=O)c(CN(Cc3ccc4c(c3)OCO4)Cc3nnnn3C3CCCC3)cc2c1	-5	36	49	88*	-5	1.1
Cc1cccc(N2CCN(C(=O)CC(NC(=O)c3ccccc3Cl)c3ccccc3)CC2)c1C (stereo unspecified)	-191	74	79	95*	-23	1.2
NC(=O)C1CCCN(Cc2ccc(Cl)cc2)C1 (stereo unspecified)	2	93	103	79*	-5	1.1
Cc1ccnc(SCCn2c(N3CC(C)CC(C)C3)nc3c2c(=O)n(C)c(=O)n3C)n1 (stereo unspecified)	-3	83	83	58*	-8	1.1
O=[N+]([O-])c1nn(-c2ccc(Cl)cc2)n(O)c1=NCc1ccccc1Cl	4	·	·	27	4	1
OCCNc1c2ccccc2nc2c(F)c(F)c(F)c(F)c12	-11	1.1*	1.5*	10	2	1
COc1ccc(CN(CC2CCC(C(=O)O)CC2)C(=S)Nc2cc(C)ccc2C)cc1 (stereo unspecified)	-9	·	·	2	-7	1.1
CCCCCC1=CCC/C1=N\NC(=O)c1ccc2c(c1)OCO2	-10	·	·	12	-7	1.1
Cc1cc(C)c2nc(NNC(=O)c3ccc(S(=O)(=O)N4CCCC(C)C4)cc3)sc2c1 (stereo unspecified)	-12	7	4.0*	98*	-2	1
COC(=O)c1[nH]c2ccc(Br)cc2c1NC(=O)CN1CCN(C2CCCCC2)CC1	2	1.8*	1.7*	101*	-8	1.1
CCCCOC(=O)C1=C(C)Nc2ncnn2C1c1ccc(OCC)c(OC)c1 (stereo unspecified)	-5	89	96	26	-8	1.1
CCOc1cccc(CNc2ccc(O)cc2)c1OCc1ccc(Cl)cc1	-1	1.9*	0.8*	100*	7	0.9
CCn1ccnc1CN(C)Cc1nc(CCC(C)C)no1	-13	·	·	-3	-7	1.1
CN1CCN(C(=S)c2cn(Cc3ccc(Br)cc3)c3ccccc23)CC1	-5	·	·	53*	0	1
COc1ccc(CCN(C)CCCN2CC(c3ccccc3)CC2=O)cc1OC (stereo unspecified)	-9	·	·	10	-4	1
Cc1cc(C(=O)Nn2cnc3ccccc3c2=O)ccc1[N+](=O)[O-]	-10	·	·	-5	-3	1
Cc1ccccc1CSc1nnc(C)c(=O)n1N	-10	·	·	5	-3	1
O=C(Nc1cc2c(cc1Cl)OCCCO2)c1ccc(F)cc1	-1	95	90	-10	1	1
Cc1cccc(C)c1NC(=S)NCCSc1ccc(Cl)cc1	-13	·	·	37	-3	1
COc1ccc(CC(=O)Nc2cc(S(=O)(=O)N3CCCCC3)ccc2C)cc1OC	-17	·	·	1	-4	1

Compound activity as filed in PubChem.
